Test results from ChEMBL document CHEMBL3286371, “wALADin benzimidazoles differentially modulate the function of porphobilinogen synthase orthologs” (J Med Chem, 2014).
Active and inactive are the calls of the source. The calls are words filed in the database; no cut-off is given here.

Columns and labels:
[1] = target: T1, Delta-aminolevulinic acid dehydratase, chloroplastic (Pisum sativum, UniProt P30124); assay: Inhibition of Pisum sativum PBGS using 5-ALA as substrate; design: species or system Lathyrus oleraceus
T1 sequence (P30124 whole entry): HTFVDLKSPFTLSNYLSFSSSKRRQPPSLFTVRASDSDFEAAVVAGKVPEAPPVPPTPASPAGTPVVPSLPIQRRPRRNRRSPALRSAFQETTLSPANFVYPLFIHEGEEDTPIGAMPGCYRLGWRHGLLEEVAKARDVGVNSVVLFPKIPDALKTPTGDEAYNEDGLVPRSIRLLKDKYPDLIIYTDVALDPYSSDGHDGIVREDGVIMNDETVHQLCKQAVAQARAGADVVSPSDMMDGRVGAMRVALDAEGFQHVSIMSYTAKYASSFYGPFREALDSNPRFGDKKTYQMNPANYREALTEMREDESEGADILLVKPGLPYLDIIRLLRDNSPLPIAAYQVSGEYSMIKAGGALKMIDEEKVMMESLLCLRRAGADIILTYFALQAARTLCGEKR
Method in brief: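 Pea (P. sativum) PBGS at 300 nM subunit in 100 mM BTP-HCl pH 8.5 with 1 mM MgCl2, 5 mM DTT and 0.2 mM 5-ALA, 15 min at 36 °C. Porphobilinogen detected with Ehrlich's reagent. Activity normalized to 6.7% DMSO control as 100%. IC50 from variable-slope normalized-response fit.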

[2] = target: T2, Delta-aminolevulinic acid dehydratase (Wolbachia sp. subsp. Brugia malayi (strain TRS), UniProt Q5GSR3); assay: Inhibition of C-terminal His-tagged Wolbachia PBGS using 5-ALA as substrate
T2 sequence (Q5GSR3 whole entry): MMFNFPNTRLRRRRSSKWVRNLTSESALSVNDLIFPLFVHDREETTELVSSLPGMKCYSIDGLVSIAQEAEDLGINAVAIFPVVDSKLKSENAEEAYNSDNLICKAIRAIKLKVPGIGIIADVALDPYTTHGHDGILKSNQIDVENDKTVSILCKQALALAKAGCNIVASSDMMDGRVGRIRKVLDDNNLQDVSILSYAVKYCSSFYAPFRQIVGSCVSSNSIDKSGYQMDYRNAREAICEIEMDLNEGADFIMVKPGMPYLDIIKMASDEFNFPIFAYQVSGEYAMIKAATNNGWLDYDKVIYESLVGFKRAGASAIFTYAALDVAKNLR

[3] = target: T3, Delta-aminolevulinic acid dehydratase (Escherichia coli (strain K12)) (UniProt P0ACB2); assay: Stimulation of Escherichia coli recombinant PBGS using 5-ALA as substrate at […]
T3 sequence (whole entry): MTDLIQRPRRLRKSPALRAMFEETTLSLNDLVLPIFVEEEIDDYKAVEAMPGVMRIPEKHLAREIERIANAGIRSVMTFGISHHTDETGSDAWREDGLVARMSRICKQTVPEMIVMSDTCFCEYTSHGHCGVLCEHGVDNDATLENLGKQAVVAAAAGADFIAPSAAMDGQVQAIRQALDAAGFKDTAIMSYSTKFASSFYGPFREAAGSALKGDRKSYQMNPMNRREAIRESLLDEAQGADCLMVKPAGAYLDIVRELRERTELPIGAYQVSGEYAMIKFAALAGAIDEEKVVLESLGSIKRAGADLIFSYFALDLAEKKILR

[4] = target: T3, Delta-aminolevulinic acid dehydratase (Escherichia coli (strain K12)); assay: Inhibition of Escherichia coli recombinant PBGS using 5-ALA as substrate at […]
[5] = target: Delta-aminolevulinic acid dehydratase (Yersinia enterocolitica W22703) (UniProt F4MUJ9); assay: Stimulation of Yersinia enterocolitica recombinant PBGS expressed in Escherichia coli using 5-ALA as substrate at […]
[6] = target: Delta-aminolevulinic acid dehydratase (Yersinia enterocolitica W22703) (UniProt F4MUJ9); assay: Inhibition of Yersinia enterocolitica recombinant PBGS expressed in Escherichia coli using 5-ALA as substrate at […]
[7] = target: Delta-aminolevulinic acid dehydratase (Pseudomonas aeruginosa (strain ATCC 15692 / PAO1 / 1C / PRS 101 / LMG12228)) (UniProt Q59643); assay: Stimulation of Pseudomonas aeruginosa PAO1 recombinant PBGS using 5-ALA as substrate at […]
[8] = target: Delta-aminolevulinic acid dehydratase (Pseudomonas aeruginosa (strain ATCC 15692 / PAO1 / 1C / PRS 101 / LMG12228)) (UniProt Q59643); assay: Inhibition of Pseudomonas aeruginosa PAO1 recombinant PBGS using 5-ALA as substrate at […]
Toxoplasma gondii [9] = assay: Stimulation of Toxoplasma gondii recombinant PBGS using 5-ALA as substrate at […]
Toxoplasma gondii [10] = assay: Inhibition of Toxoplasma gondii recombinant PBGS using 5-ALA as substrate at […]
[11] = target: T4, Delta-aminolevulinic acid dehydratase (Drosophila melanogaster, UniProt Q9VTV9); assay: Inhibition of Drosophila melanogaster recombinant PBGS using 5-ALA as substrate
T4 sequence (Q9VTV9 whole entry): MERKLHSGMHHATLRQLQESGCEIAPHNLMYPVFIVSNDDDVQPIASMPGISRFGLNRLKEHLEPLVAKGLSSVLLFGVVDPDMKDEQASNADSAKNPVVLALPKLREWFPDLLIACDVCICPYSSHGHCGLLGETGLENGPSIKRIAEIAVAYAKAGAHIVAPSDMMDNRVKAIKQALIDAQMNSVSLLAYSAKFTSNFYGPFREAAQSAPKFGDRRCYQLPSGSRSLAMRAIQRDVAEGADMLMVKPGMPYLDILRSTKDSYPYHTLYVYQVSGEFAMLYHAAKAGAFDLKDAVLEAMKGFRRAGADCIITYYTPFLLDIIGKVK

[12] = target: T5, Delta-aminolevulinic acid dehydratase (Homo sapiens, UniProt P13716); assay: Inhibition of human PBGS using 5-ALA as substrate
T5 sequence (P13716 whole entry): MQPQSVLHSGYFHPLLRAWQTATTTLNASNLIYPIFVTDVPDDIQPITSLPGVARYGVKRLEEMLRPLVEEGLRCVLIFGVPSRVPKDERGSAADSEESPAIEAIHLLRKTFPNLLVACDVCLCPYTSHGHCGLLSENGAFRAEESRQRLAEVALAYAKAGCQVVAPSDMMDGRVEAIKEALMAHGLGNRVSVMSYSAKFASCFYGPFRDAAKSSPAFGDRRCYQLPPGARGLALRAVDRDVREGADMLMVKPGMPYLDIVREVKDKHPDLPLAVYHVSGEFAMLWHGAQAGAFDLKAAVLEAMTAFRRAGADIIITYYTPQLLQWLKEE

[13] = target: T6, Delta-aminolevulinic acid dehydratase (Escherichia coli (strain K12), UniProt P0ACB2); assay: Stimulation of Escherichia coli recombinant PBGS using 5-ALA as substrate
T6 sequence (P0ACB2 whole entry): T3 sequence (whole entry)
Method in brief: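 E. coli PBGS at 200 nM subunit in 100 mM BTP-HCl pH 8.1 with 1 mM MgCl2, 10 μM ZnCl2, 5 mM DTT and 0.2 mM 5-ALA, 10 min at 36 °C. Porphobilinogen detected with Ehrlich's reagent. Activity normalized to control with 6.7% DMSO set at 100%. EC50 by log(agonist) vs response variable-slope fit.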

[14] = target: Delta-aminolevulinic acid dehydratase (Yersinia enterocolitica W22703) (UniProt F4MUJ9); assay: Stimulation of Yersinia enterocolitica recombinant PBGS expressed in Escherichia coli using 5-ALA as substrate relative to control
Method in brief: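 Y. enterocolitica PBGS, expressed in E. coli from pET3, at 150 nM subunit in 100 mM BTP-HCl pH 8.0 with 1 mM MgCl2, 5 mM DTT, 100 mM KCl and 0.2 mM 5-ALA, 10 min at 36 °C. Porphobilinogen read with Ehrlich's reagent. Activity normalized to 6.7% DMSO control as 100%. EC50 from variable-slope agonist fit.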

[15] = target: Delta-aminolevulinic acid dehydratase (Pseudomonas aeruginosa (strain ATCC 15692 / PAO1 / 1C / PRS 101 / LMG12228), UniProt Q59643); assay: Stimulation of Pseudomonas aeruginosa PAO1 recombinant PBGS using 5-ALA as substrate
Method in brief: (§1)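 His-tagged PaPBGS at 150 nM subunit in 100 mM Tris-HCl pH 8.0 with 1 mM MgCl2, 100 mM KCl and 0.2 mM 5-ALA, 10 min at 36 °C, with turnover at most 30%. Porphobilinogen read with Ehrlich's reagent. Activity normalized to 6.7% DMSO control as 100%. EC50 from variable-slope agonist fit.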

[16] = target: Delta-aminolevulinic acid dehydratase (Pseudomonas aeruginosa (strain ATCC 15692 / PAO1 / 1C / PRS 101 / LMG12228)) (UniProt Q59643); assay: Stimulation of Pseudomonas aeruginosa PAO1 recombinant PBGS using 5-ALA as substrate relative to control; method in brief: as §1
[17] = Stimulation of Toxoplasma gondii recombinant PBGS using 5-ALA as substrate
Method in brief: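 T. gondii PBGS, expressed from pET-21b in BL21 E. coli and purified, at 250 nM subunit in 100 mM Tris-HCl pH 8.0 with 1 mM MgCl2, 5 mM DTT and 0.2 mM 5-ALA, 20 min at 36 °C. Porphobilinogen detected with Ehrlich's reagent. Activity normalized to 6.7% DMSO control. EC50 by variable-slope agonist fit.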

Toxoplasma gondii [18] = assay: Stimulation of Toxoplasma gondii recombinant PBGS using 5-ALA as substrate relative to control
Method in brief: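 Recombinant T. gondii PBGS (hemB in pET-21b, expressed in BL21 E. coli) at 250 nM subunit in 100 mM Tris-HCl pH 8.0, 1 mM MgCl2, 5 mM DTT, with 200 μM 5-ALA, 20 min at 36 °C. Porphobilinogen was read with Ehrlich's reagent, and turnover was kept at or below 30%.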

Delta-aminolevulinic acid dehydratase (Yersinia enterocolitica W22703), sequence (F4MUJ9 as listed by the source): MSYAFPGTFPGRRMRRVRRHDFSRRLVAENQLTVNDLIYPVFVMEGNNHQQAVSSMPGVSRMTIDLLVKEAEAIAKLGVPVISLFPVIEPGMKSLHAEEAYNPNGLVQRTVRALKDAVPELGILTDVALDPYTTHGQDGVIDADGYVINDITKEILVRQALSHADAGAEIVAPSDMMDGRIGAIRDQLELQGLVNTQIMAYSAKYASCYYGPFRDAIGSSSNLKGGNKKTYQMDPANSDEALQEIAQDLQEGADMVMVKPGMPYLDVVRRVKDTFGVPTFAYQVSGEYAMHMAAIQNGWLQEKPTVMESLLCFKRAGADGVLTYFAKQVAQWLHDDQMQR
Delta-aminolevulinic acid dehydratase (Pseudomonas aeruginosa (strain ATCC 15692 / PAO1 / 1C / PRS 101 / LMG12228)), sequence (Q59643 whole entry): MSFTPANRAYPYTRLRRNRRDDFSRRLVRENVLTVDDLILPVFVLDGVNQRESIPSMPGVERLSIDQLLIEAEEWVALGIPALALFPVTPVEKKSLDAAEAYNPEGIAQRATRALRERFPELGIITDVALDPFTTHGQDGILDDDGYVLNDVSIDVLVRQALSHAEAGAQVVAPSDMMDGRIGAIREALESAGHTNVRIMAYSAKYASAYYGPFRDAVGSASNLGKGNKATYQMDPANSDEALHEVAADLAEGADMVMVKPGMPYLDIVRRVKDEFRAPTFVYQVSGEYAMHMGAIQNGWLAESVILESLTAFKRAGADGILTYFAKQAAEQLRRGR
Delta-aminolevulinic acid dehydratase (Pseudomonas aeruginosa (strain ATCC 15692 / PAO1 / 1C / PRS 101 / LMG12228), UniProt Q59643), sequence (Q59643 whole entry): as above

| SMILES | IC50 [1] | IC50 [2] | Smax [3] | inhibition [4] | Smax [5] | inhibition [6] | Smax [7] | inhibition [8] | Smax (Toxoplasma gondii [9]) | inhibition (Toxoplasma gondii [10]) | IC50 [11] | IC50 [12] | EC50 [13] | Smax [14] | EC50 [15] | Smax [16] | EC50 [17] | Smax (Toxoplasma gondii [18]) |
| --- | --- | --- | --- | --- | --- | --- | --- | --- | --- | --- | --- | --- | --- | --- | --- | --- | --- | --- |
| O=C(O)c1ccc2c(c1)ncn2Cc1ccccc1 | 182 µM | 197 µM | 100% | inactive | 100% | inactive | 100% | inactive | 100% | inactive | 1030 µM | 213 µM | – | – | – | – | – | – |
| O=C(O)c1ccc2c(c1)ncn2Cc1ccccc1C(F)(F)F | 64.3 µM | 293 µM | 100% | inactive | 100% | inactive | 100% | inactive | 100% | inactive | > 1000 µM | 145 µM | – | – | – | – | – | – |
| O=C(NCCc1nc2cccc(C(=O)O)c2n1Cc1cccc(C(F)(F)F)c1)c1cccs1 | > 500 µM | 164 µM | 100% | inactive | 118% | – | 100% | inactive | 113% | – | > 1000 µM | – | – | – | – | – | – | – |
| O=C(O)c1ccc2[nH]cnc2c1 | > 500 µM | 500 µM | 100% | inactive | 100% | inactive | 100% | inactive | 100% | inactive | > 1000 µM | 511 µM | – | – | – | – | – | – |
| O=C(O)c1ccc2c(c1)nc(CCNC(=O)c1cccs1)n2Cc1ccc(C(F)(F)F)cc1 | 44.3 µM | 38.6 µM | – | – | – | – | – | – | – | – | 1010 µM | 637 µM | 39 µM | 142% | 68 µM | 140% | 37 µM | 118% |
| O=C(O)c1ccc2nc(CCNC(=O)c3cccs3)n(Cc3cccc(C(F)(F)F)c3)c2c1 | 89 µM | 317 µM | 100% | inactive | 131% | – | 100% | inactive | – | – | 257 µM | – | – | – | – | – | – | – |
